According to paper PMC11064185 (ACS Omega, 2024):

Columns and labels:
α-glucosidase = α-glucosidase (Saccharomyces cerevisiae, UniProt P53341); assay: affinity ultrafiltration UPLC–Q-TOF–MS/MS screening, binding rate; conditions: peak area reduction in CGB extract after ultrafiltration
In short: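 95% ethanol reflux extract of whole herb: three 3 h extractions at 1:13 m/v, then concentrated and dried. Extract incubated with yeast α-glucosidase and ultrafiltered on a 10 kDa membrane. Bound ligands released from the retentate with methanol and identified by UPLC-Q-TOF-MS/MS.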

[1] = molecular target: Saccharomyces cerevisiae α-glucosidase (Saccharomyces cerevisiae, UniProt P53341); assay: α-glucosidase inhibition assay; format: biochemical
Saccharomyces cerevisiae α-glucosidase, sequence (P53341 whole entry): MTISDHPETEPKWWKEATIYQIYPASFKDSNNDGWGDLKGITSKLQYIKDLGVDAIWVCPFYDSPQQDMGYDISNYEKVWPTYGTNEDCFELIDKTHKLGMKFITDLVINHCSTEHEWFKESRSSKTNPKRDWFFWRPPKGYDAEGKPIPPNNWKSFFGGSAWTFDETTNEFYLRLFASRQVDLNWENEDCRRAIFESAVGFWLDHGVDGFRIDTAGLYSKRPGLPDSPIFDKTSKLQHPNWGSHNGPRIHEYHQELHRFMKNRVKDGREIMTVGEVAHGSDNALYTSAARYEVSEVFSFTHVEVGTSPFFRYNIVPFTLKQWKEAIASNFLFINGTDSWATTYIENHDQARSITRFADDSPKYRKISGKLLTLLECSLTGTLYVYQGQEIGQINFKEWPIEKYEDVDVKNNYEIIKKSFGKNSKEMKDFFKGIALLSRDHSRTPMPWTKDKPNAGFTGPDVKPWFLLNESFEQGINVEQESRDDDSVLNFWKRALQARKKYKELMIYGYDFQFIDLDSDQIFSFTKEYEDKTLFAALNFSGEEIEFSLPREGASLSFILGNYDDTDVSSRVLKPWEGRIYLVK

α-glucosidase, sequence (P53341 whole entry): as above

Compound | AD (affinity degree, binding rate to α-glucosidase) (α-glucosidase) [%] | IC50 [1] [µM]
O=c1c(O)c(-c2ccc(O)c(O)c2)oc2cc(O)cc(O)c12 [quercetin] | 12.4 | 
COc1c(-c2ccc(O)c(O)c2)oc2cc(O)cc(O)c2c1=O [3-O-methylquercetin] | 17.2 | 436.35 ± 0.01
O=c1c(O[C@@H]2O[C@H](CO)[C@H](O)[C@H](O)[C@H]2O)c(-c2ccc(O)c(O)c2)oc2cc(O)cc(O)c12 [hyperoside] | 23.4 | 1072.4 ± 0.54
